{"data": "Measurements from different studies", "target": "Ankyrin repeat and protein kinase domain-containing protein 1 (ANKK1, Homo sapiens, UniProt Q8NFD2)", "Sequence (Q8NFD2 1-765, as in one of the studies)": "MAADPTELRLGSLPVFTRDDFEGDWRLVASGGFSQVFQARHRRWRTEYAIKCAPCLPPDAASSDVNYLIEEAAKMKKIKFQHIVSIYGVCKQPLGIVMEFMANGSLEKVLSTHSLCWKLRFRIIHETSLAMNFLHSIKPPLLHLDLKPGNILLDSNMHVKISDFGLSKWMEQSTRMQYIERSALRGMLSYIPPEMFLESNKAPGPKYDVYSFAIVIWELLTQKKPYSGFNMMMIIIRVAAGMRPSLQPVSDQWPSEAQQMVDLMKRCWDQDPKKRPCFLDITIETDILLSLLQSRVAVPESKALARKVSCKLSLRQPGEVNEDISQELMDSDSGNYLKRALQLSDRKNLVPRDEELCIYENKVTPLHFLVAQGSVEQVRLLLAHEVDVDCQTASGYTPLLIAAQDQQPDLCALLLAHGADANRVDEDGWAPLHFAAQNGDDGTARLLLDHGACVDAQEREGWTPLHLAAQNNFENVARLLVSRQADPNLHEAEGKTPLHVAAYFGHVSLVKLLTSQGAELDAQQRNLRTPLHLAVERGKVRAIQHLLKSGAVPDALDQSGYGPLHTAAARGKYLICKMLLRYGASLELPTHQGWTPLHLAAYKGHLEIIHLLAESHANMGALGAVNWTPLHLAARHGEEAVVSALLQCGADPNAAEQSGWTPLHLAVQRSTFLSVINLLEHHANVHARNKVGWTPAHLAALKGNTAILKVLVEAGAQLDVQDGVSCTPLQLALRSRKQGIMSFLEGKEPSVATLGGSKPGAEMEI", "note": "Compare with care: the assays were run in different laboratories."}
{"SMILES": "c1cnn2ncc(-c3ccnc(N4CCC45COC5)n3)c2c1", "assay": "binding", "setting": "1 µM", "remaining binding": "72%"}
{"SMILES": "O=c1nc(-c2ccccn2)sc2ccccc12", "assay": "binding, competition with immobilised ligand", "setting": "1 µM", "remaining binding": "100%"}
{"SMILES": "COc1cnc(Nc2cccc(S(N)(=O)=O)c2)nc1N1CCN(c2ccccc2)CC1", "assay": "binding, competition with immobilised ligand", "setting": "1 µM", "remaining binding": "97%"}
{"SMILES": "O=C(NCCCN1CCOCC1)c1ccc(Nc2ncc(Cl)c(-c3ccc(Cl)s3)n2)cc1", "assay": "binding, competition with immobilised ligand", "setting": "1 µM", "remaining binding": "77%"}
{"SMILES": "O=C(Nc1c[nH]nc1C(=O)NC1CCNCC1)c1cc(F)cc(F)c1", "assay": "binding, competition with immobilised ligand", "setting": "1 µM", "remaining binding": "100%"}
{"SMILES": "FC(F)(F)Oc1cccc(-c2cnc3ccc(-c4ccncc4)nn23)c1", "assay": "cell-free assay, competition with immobilised ligand", "setting": "5 µM", "remaining binding": "70%"}
{"SMILES": "O=C(NCCCC1CCCCC1)c1ccc(CNC(=O)c2cnn(-c3ccccc3)c2C(F)(F)F)cc1", "assay": "cell-free assay, competition with immobilised ligand", "setting": "0.1 µM", "remaining binding": "100%"}
{"SMILES": "CN(C)c1ncc(F)c(-c2cnn3ncccc23)n1", "assay": "binding", "setting": "1 µM", "remaining binding": "69%"}
{"SMILES": "CCN1CCN(Cc2ccc(C(=O)Nc3ccc(C)c(Oc4ccc5c(c4)CC(=O)N5)c3)cc2C(F)(F)F)CC1", "assay": "binding, competition with immobilised ligand", "setting": "1 µM", "remaining binding": "100%"}
{"SMILES": "C[C@@]1(Cc2ccc(C#N)cc2)C(=O)N(c2cc(Cl)cc(Cl)c2)c2ncc(C(=O)NC3(c4nc(C5CCC5)no4)CC3)n21", "assay": "cell-free assay, competition with immobilised ligand", "setting": "1 µM", "remaining binding": "100%"}
{"SMILES": "O=C(NCCCN1CCOCC1)c1ccc(Nc2nccc(-c3cc4ccccc4s3)n2)cc1", "assay": "binding, competition with immobilised ligand", "setting": "1 µM", "remaining binding": "71%"}
{"SMILES": "N[C@@H]1CCN(c2nccc(-c3cnn4ncccc34)n2)C1", "assay": "binding", "setting": "1 µM", "remaining binding": "100%"}
{"SMILES": "Nc1ncc2c(n1)-c1c([nH]c3ccc(C#CC4CC4)cc13)CCCC2", "assay": "binding, competition with immobilised ligand", "setting": "1 µM", "remaining binding": "85%"}
{"SMILES": "CC1=C(C#N)C(c2ccc3c(c2)c(NC(=O)c2ccccc2C)nn3C)C(C#N)=C(C)N1", "assay": "cell-free assay, competition with immobilised ligand", "setting": "1 µM", "remaining binding": "92%"}
{"SMILES": "COc1ccnn2ncc(-c3ccnc(N(C)C)n3)c12", "assay": "binding", "setting": "1 µM", "remaining binding": "78%"}
{"SMILES": "CO[C@@H](C)c1c(Nc2ccc([C@@H](N(C)C(=O)C3CCS(=O)(=O)CC3)C(F)(F)F)cc2)cnc2cc(Cl)nn12", "assay": "cell-free assay, competition with immobilised ligand", "setting": "1 µM", "remaining binding": "100%"}
{"SMILES": "C[C@@H]1CCN(c2nccc(-c3cnn4ncccc34)n2)C1", "assay": "binding", "setting": "1 µM", "remaining binding": "81%"}
{"SMILES": "O=C(c1ccc(Nc2ncc(Cl)c(-c3cc4ccccc4s3)n2)cc1)N1CCC(N2CCCC2)CC1", "assay": "binding, competition with immobilised ligand", "setting": "1 µM", "remaining binding": "62%"}
{"SMILES": "CN(c1nccc(-c2cnn3ncccc23)n1)C1CC1", "assay": "binding", "setting": "1 µM", "remaining binding": "100%"}
{"SMILES": "O=C(O)[C@H]1[C@H](Cn2nnc3ccccc3c2=O)CC[C@@H]1C(=O)c1ccc(OCCC2CCOCC2)cc1", "assay": "cell-free assay, competition with immobilised ligand", "setting": "1 µM", "remaining binding": "100%"}
